KDM4C inh = blocks human GASC-1 (KDM4C) demethylase activity; GST-KDM4C 2-372, H3K9me3 peptide, LANCE TR-FRET; inhibition, % at 12.5 µM; 96,000 compounds, 0.15% hits; AID 720574;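 active = mean replicate inhibition above about 25%, with at least 55% of replicates also reaching it, limit read from the data, passing the limit was not always enough; inconclusive = only one of those two conditions met; inactive = neither condition met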
Target sequence (Q9H3R0 2-372 limits assumed): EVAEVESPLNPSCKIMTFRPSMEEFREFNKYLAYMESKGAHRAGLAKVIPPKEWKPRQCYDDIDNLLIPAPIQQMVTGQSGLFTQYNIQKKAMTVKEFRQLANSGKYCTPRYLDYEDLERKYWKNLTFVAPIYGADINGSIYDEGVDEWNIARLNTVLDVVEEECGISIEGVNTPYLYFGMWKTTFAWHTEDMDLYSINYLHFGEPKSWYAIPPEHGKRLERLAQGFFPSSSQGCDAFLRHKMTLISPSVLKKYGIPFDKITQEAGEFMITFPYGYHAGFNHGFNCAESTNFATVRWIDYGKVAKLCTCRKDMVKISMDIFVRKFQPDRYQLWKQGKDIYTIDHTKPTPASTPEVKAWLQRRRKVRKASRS
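Compound: one test concentration per compound; Material: GST-GASC-1 enzyme fragment 2-372; Amount: GASC-1 enzyme at 10 nM final in reaction; Also added: H3K9me3 peptide substrate, Fe(II), 2-oxoglutarate; Technique: LANCE TR-FRET; Times: 30 min demethylation and 1 h detection at room temperature.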
T cruzi growth-1 = inhibitors of T. cruzi proliferation. 77,000 compounds, 5.9% hits. inhibition, % at 8.34 µM. T. cruzi beta-gal in NIH3T3, GalScreen luminescence, 90 h. AID 624255;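 active = mean inhibition above about 93%, with at least 55% of replicates each passing it, limit read from the data, passing the limit was not always enough; inconclusive = only one of those two conditions holds; inactive = neither condition holds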
IDH1 mut inh = inhibitors of human IDH1 R132H | O75874 | IDH1 R132H reductase, diaphorase/resazurin fluorescence, 60 min | inhibition, % at 10 µM | 70,000 compounds, 0.18% hits | AID 624101; in the data active = inhibition above about 34%; inconclusive = no clear call, values can overlap the other calls; inactive = below about 11%;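 also: 0% = DMSO and 100% = no enzyme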
Pf Dd2 growth = P. falciparum Dd2 growth inhibition; SYBR Green, 72 h; hits give low values; activity change, % at 10 µM; 94,000 compounds, 2.3% hits; AID 1159554; in the data active = activity change below about -80%; inconclusive = no clear call, values can overlap the other calls
T cruzi growth-2 = Trypanosoma cruzi proliferation inhibition; shares compounds with T cruzi growth-1; T. cruzi beta-gal in NIH3T3, GalScreen luminescence, 90 h; inhibition, % at 8.35 µM; 5,600 compounds, 72% hits; AID 651739;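 active = mean replicate inhibition above about 95% and at least 55% of replicates individually reaching it, limit read from the data; inconclusive = only one of the two criteria is met; inactive = neither criterion is met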
T cruzi growth-3 = inhibitors of T. cruzi proliferation | shares compounds with T cruzi growth-1 | 5,600 compounds, 21% hits | AID 651740 | T. cruzi beta-gal in NIH3T3, GalScreen luminescence, 90 h | inhibition, % at 2.09 µM;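 active = mean inhibition above about 95%, with at least 55% of replicates also reaching it, limit read from the data; inconclusive = meets just one of the two conditions; inactive = meets neither condition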;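 also: plate controls were neutral control median for no effect and positive control median for full effect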
NIH3T3 tox = NIH/3T3 (mouse) viability loss; cytotoxicity (signal decrease), % at 8.35 µM; NIH/3T3 viability, CellTiter-Glo ATP luminescence, 90 h; shares compounds with T cruzi growth-1; 5,600 compounds, 14% hits;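 active = mean signal decrease across replicates above about 35% based on untreated-well scatter, with enough replicates individually passing, limit read from the data; inconclusive = no rule stated though some were filed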;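 also: 0% = median of neutral control wells and 100% = median of positive control wells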
3T3 cytotox 2 = NIH/3T3 (mouse) viability loss; shares compounds with T cruzi growth-1; NIH/3T3 viability, CellTiter-Glo ATP luminescence, 90 h; inhibition, % at 24.9 µM; 5,600 compounds, 56% hits; AID 651744;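 active = mean loss of cell viability signal at or above a set limit, and enough replicates individually reaching it; inconclusive = meets only the mean limit or only the replicate share; inactive = meets neither condition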;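 also: 0% = median of neutral control wells and 100% = median of positive control wells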
* = called active by the depositor; ? = inconclusive; nt = not tested or not shown; ! = not confirmed by another sample. The list is not random: actives were taken first. Their share in the collection is about 5.8%.

SMILES	KDM4C inh	T cruzi growth-1	IDH1 mut inh	Pf Dd2 growth	T cruzi growth-2	T cruzi growth-3	NIH3T3 tox	3T3 cytotox 2
COc1cccc(S(=O)(=O)N2CCCCN3[C@H](CO)[C@@H](c4ccc(C#CC5CC5)cc4)[C@@H]3C2)c1	-1	?	nt	3	107*	100*	11	22
CC=Cc1ccc2n(c1=O)C[C@@H]1[C@@H](CO)[C@H](C(=O)Nc3ccc(-c4ccccc4)cc3)N(CCC)[C@H]21 (mixture of isomers)	-1	103*	nt	-38	100*	68	7	106*
COc1ccc(-c2ccc3c(c2)[C@@H]2[C@@H](CCN2C(=O)c2ccc(F)cc2)[C@@H](CO)N3C)cc1	2	24	nt	-11	nt	nt	nt	nt
Cc1ccc(S(=O)(=O)N(C)C[C@H]2Oc3cc(C#Cc4ccncc4)ccc3S(=O)(=O)N([C@H](C)CO)C[C@H]2C)cc1	-16	78	1	-77	nt	nt	nt	nt
C[C@@H]1CCCCO[C@H](CN(C)Cc2ccc(C(F)(F)F)cc2)[C@@H](C)CN([C@H](C)CO)C(=O)c2cc(NC(=O)Nc3cccc4ccccc34)ccc2O1	-5	?	nt	34	107*	87	15	6
O=C(Nc1cccc(S(=O)(=O)N2CCCC2)c1)c1cc(-n2cnnc2)ccc1Cl	nt	nt	0	nt	nt	nt	nt	nt
C[C@H]1CN([C@@H](C)CO)C(=O)c2cc(C#Cc3ccccn3)cnc2O[C@@H]1CN(C)Cc1ccccc1	0	121*!	0	-43	107*	25	-4	-6
O=C(NC1CCCC1)N1CCCCN2[C@H](CO)[C@H](c3ccc(/C=C/c4ccccc4)cc3)[C@@H]2C1	0	114*	nt	29	95*	100*	16	103*
COc1cccc(-c2ccc3c(c2)O[C@@H](CN(C)C(=O)C2CCCCC2)[C@H](C)CN([C@@H](C)CO)S3(=O)=O)c1	-1	112*	nt	-68	105*	74	19	90*
C[C@H](CO)N1C[C@H](C)[C@H](CN(C)C(=O)NC2CCCCC2)OCCCC[C@H](C)Oc2ccc(NS(=O)(=O)c3ccccc3)cc2C1=O	14	94*	nt	-63	?	38	-6	0
Cc1ccccc1S(=O)(=O)N1CC[C@@H]2[C@H](CO)Nc3ccc(-c4ccccc4F)cc3[C@@H]21	1	110*	nt	-12	97*	77	8	106*
CC(C)CC#Cc1ccc2c(c1)O[C@H](CN(C)C(=O)Nc1ccccc1F)[C@H](C)CN([C@@H](C)CO)S2(=O)=O	7	51	0	-27	nt	nt	nt	nt
C[C@H]1CN([C@@H](C)CO)S(=O)(=O)c2ccc(C#CCN(C)C)cc2O[C@H]1CN(C)C(=O)C1CCC1	7	105*	-3	-7	102*	91	-12	-2
CC(=O)NC[C@@H]1[C@H](c2ccccc2)[C@H](CO)N1C(=O)Cc1cccnc1	-1	?	nt	-1	-5	-15	0	-16
C[C@@H]1CN([C@@H](C)CO)C(=O)c2cc(NC(=O)Cc3cn(C)c4ccccc34)ccc2O[C@@H]1CN(C)Cc1ccc(Cl)c(Cl)c1	-1	84	-6	-20	nt	nt	nt	nt
N#C[C@H]1[C@H](c2ccc(-c3ccccc3F)cc2)[C@H](CO)N1C(=O)c1ccccn1	4	21	nt	-34	nt	nt	nt	nt
Cc1ccc(S(=O)(=O)N(C)C[C@H]2OCCCC[C@@H](C)Oc3ccc(NC(=O)c4ccccc4)cc3C(=O)N([C@H](C)CO)C[C@@H]2C)cc1	-1	44	nt	-63	nt	nt	nt	nt
CCCCN1C(=O)[C@H]2Cc3c([nH]c4ccccc34)[C@H](c3ccc(OC)cc3)N2C1=O	nt	nt	0	nt	nt	nt	nt	nt
CCOC(=O)c1c(NC(=O)c2ccc(Cn3cc(Br)cn3)o2)sc2c1CCCC2	nt	nt	0	nt	nt	nt	nt	nt
CC(C)CC#Cc1ccc2c(c1)O[C@H](CN(C)Cc1ccccc1)[C@H](C)CN([C@H](C)CO)S2(=O)=O	1	104*	0	-51	87	109*	16	105*
COc1cc2c(cc1NC(=O)CCCOc1ccccc1)oc1ccccc12	nt	nt	1	nt	nt	nt	nt	nt
C[C@@H]1CN([C@H](C)CO)S(=O)(=O)c2ccc(C#Cc3ccccc3F)cc2O[C@@H]1CN(C)C(=O)Cc1ccccc1	nt	121*	0	-48	97*	99*	27	102*
COc1ccc(S(=O)(=O)N(C)C[C@@H]2OCCCC[C@@H](C)Oc3ccc(NC(=O)Nc4ccc(F)cc4)cc3C(=O)N([C@@H](C)CO)C[C@H]2C)cc1	0	111*	nt	-45	107*	87	0	14
Cn1c(SCC(=O)n2c3c(c4ccccc42)CCCC3)nnc1-c1ccco1	nt	nt	0	nt	nt	nt	nt	nt
CCC(=O)NC[C@@H]1[C@H](c2ccc(-c3cccc(F)c3)cc2)[C@@H](CO)N1C(=O)CC	-1	101*	nt	1	-41	-73	-35	-30
SMILES	KDM4C inh	T cruzi growth-1	IDH1 mut inh	Pf Dd2 growth	T cruzi growth-2	T cruzi growth-3	NIH3T3 tox	3T3 cytotox 2
Cc1ccc(-c2ccc3c(c2)O[C@H](CN(C)C(=O)C2CCCCC2)[C@H](C)CN([C@@H](C)CO)S3(=O)=O)cc1	-2	118*	-5	-25	95	73	50*	106*
Cc1ccc(-c2noc(CN(C(=O)c3ccccc3-c3ccccc3)C(C)C)n2)cc1	nt	nt	0	nt	nt	nt	nt	nt
C[C@H]1CN([C@@H](C)CO)C(=O)Cc2cc(N(C)C)ccc2O[C@H]1CN(C)Cc1ccc(Oc2ccccc2)cc1	-2	?	0	-10	106*	114*	19	106*
O=C(Nc1ccc(F)cc1)N1CCCCN2[C@H](CO)[C@H](c3ccc(-c4cccc(F)c4)cc3)[C@@H]2C1	-3	118*	nt	-3	108*	85	17	72*
O=C(Nc1nccs1)[C@H]1[C@H](CO)[C@H]2Cn3c(ccc(-c4ccccc4)c3=O)[C@H]2N1CC1CCCC1	0	98*	nt	-22	106*	57	27	64*
O=C(C1CCCCC1)N1C[C@H]2[C@@H](c3ccccc31)[C@@H](CO)N2Cc1ccccc1Cl	0	101*	nt	-14	103*	24	15	34
CO[C@H](CN(C)C(=O)C1CCOCC1)[C@@H](C)CN(C(=O)Nc1ccc(C(F)(F)F)cc1)[C@H](C)CO	nt	72	0	-11	nt	nt	nt	nt
C[C@H](CO)N1C[C@H](C)[C@H](CN(C)C(=O)CC2CC2)Oc2cc(C#CCC3CCCC3)ccc2S1(=O)=O	-4	121*	3	-66	99*	63	2	104*
Cc1ccc(S(=O)(=O)N2CC[C@@H]3[C@@H](CO)N(C)c4ccc(-c5cccc(C#N)c5)cc4[C@@H]32)cc1	-19	93	nt	-7	nt	nt	nt	nt
CS(=O)(=O)N(CC(=O)Nc1cccc(Br)c1)c1cccc2ccccc12	nt	nt	0	nt	nt	nt	nt	nt
Cc1ccccc1NC(=O)CSc1ncnc2scc(-c3ccc(Cl)cc3)c12	nt	nt	0	nt	nt	nt	nt	nt
COc1ccccc1-c1ccc2c(c1)O[C@H](CN(C)S(=O)(=O)c1ccc(C)cc1)[C@H](C)CN([C@@H](C)CO)S2(=O)=O	-2	128*	nt	-47	104*	?	?	58*
Cc1cccc(NC(=O)C(=O)NCCCO)c1	nt	nt	2	nt	nt	nt	nt	nt

From PubChem
